Test results reported in ChEMBL document CHEMBL1129650, “Structure-activity relationships of novel hematoregulatory peptides” (1996).
Bridge positions count the residues as written; N and C are the ends. Square brackets hold non-standard residues; d marks the D form. Peptide text beside a SMILES is read from it. I, II: the chains in the order shown. pGlu = O=C1CC[C@@H](C(=O)O)N1

What follows are compounds tested on C6 (assay: Relative potency for induction of Colony-Stimulating activity(CSA) of C6 stromal line.).
Assay type: functional, Mus musculus
Design: reference not given here
Summary of the method: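 Murine C6 stromal cells (or subclone C6.4) were grown to confluence in RPMI with 10% FBS, then switched to serum-free medium with peptide (initially 0.001–1000 ng/mL, log doses, duplicate wells). Exposure was 1 h at 37 °C, followed by washing, and conditioned supernatant was collected 24 h later. Supernatant (10–2.5% v/v) plus C57Bl/6 femoral marrow went into 0.3% agar with 15% FBS for 7 days. Colonies of >50 cells were counted in triplicate. EC50 was taken from the ascending curve and expressed relative to the reference peptide.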

SMILES	Relative potency
NCCCC[C@H](NC(=O)[C@H](CCCC[C@H](NC(=O)[C@H](CC(=O)O)NC(=O)[C@H](CC(=O)O)NC(=O)[C@@H]1CCC(=O)N1)C(=O)N[C@@H](CCCCN)C(=O)O)NC(=O)[C@H](CC(=O)O)NC(=O)[C@H](CC(=O)O)NC(=O)[C@@H]1CCC(=O)N1)C(=O)O	1
NC(=O)CC[C@H](NC(=O)[C@H](CC[C@H](NC(=O)[C@H](CO)NC(=O)[C@H](CO)NC(=O)c1ccccn1)C(=O)N[C@@H](CCC(N)=O)C(N)=O)NC(=O)[C@H](CO)NC(=O)[C@H](CO)NC(=O)c1ccccn1)C(N)=O	<1e-06
NCCCC[C@H](NC(=O)[C@@H](CCCC[C@@H](NC(=O)[C@H](CC(=O)O)NC(=O)[C@H](CCC(=O)O)NC(=O)[C@@H]1CCC(=O)N1)C(=O)N[C@@H](CCCCN)C(=O)O)NC(=O)[C@H](CC(=O)O)NC(=O)[C@H](CCC(=O)O)NC(=O)[C@@H]1CCC(=O)N1)C(=O)O	<1e-06
NCCCC[C@H](NC(=O)[C@H](CCCC[C@H](NC(=O)[C@H](CC(=O)O)NC(=O)[C@H](CCC(=O)O)NC(=O)[C@@H]1CCC(=O)N1)C(=O)N[C@@H](CCCCN)C(N)=O)NC(=O)[C@H](CC(=O)O)NC(=O)[C@H](CCC(=O)O)NC(=O)[C@@H]1CCC(=O)N1)C(N)=O	1
NCCCC[C@H](NC(=O)[C@H](CCCC[C@H](NC(=O)[C@H](CCC(=O)O)NC(=O)[C@H](CCC(=O)O)NC(=O)[C@@H]1CCC(=O)N1)C(=O)N[C@@H](CCCCN)C(=O)O)NC(=O)[C@H](CCC(=O)O)NC(=O)[C@H](CCC(=O)O)NC(=O)[C@@H]1CCC(=O)N1)C(=O)O	1
NCCCC[C@H](NC(=O)[C@H](CCCC[C@H](NC(=O)[C@H](CC(=O)O)NC(=O)[C@H](CCC(=O)O)NC(=O)[C@H]1CCC(=O)N1)C(=O)N[C@@H](CCCCN)C(=O)O)NC(=O)[C@H](CC(=O)O)NC(=O)[C@H](CCC(=O)O)NC(=O)[C@H]1CCC(=O)N1)C(=O)O	0.0001
NCCCC[C@H](NC(=O)[C@H](CCCCCC[C@H](NC(=O)[C@H](CC(=O)O)NC(=O)[C@H](CCC(=O)O)NC(=O)[C@@H]1CCC(=O)N1)C(=O)N[C@@H](CCCCN)C(=O)O)NC(=O)[C@H](CC(=O)O)NC(=O)[C@H](CCC(=O)O)NC(=O)[C@@H]1CCC(=O)N1)C(=O)O	<1e-06
NCCCC[C@H](NC(=O)[C@H](CCCCC[C@H](NC(=O)[C@H](CC(=O)O)NC(=O)[C@H](CCC(=O)O)NC(=O)[C@@H]1CCC(=O)N1)C(=O)N[C@@H](CCCCN)C(=O)O)NC(=O)[C@H](CC(=O)O)NC(=O)[C@H](CCC(=O)O)NC(=O)[C@@H]1CCC(=O)N1)C(=O)O	<1e-06
NCCCC[C@H](NC(=O)[C@H](CCCC[C@H](NC(=O)[C@H](CC(=O)O)NC(=O)[C@H](CCC(=O)O)NC(=O)[C@@H]1CCCO1)C(=O)N[C@@H](CCCCN)C(=O)O)NC(=O)[C@H](CC(=O)O)NC(=O)[C@H](CCC(=O)O)NC(=O)[C@@H]1CCCO1)C(=O)O	<1e-06
NCCCC[C@@H](NC(=O)[C@H](CCCC[C@H](NC(=O)[C@H](CC(=O)O)NC(=O)[C@H](CCC(=O)O)NC(=O)[C@@H]1CCC(=O)N1)C(=O)N[C@H](CCCCN)C(=O)O)NC(=O)[C@H](CC(=O)O)NC(=O)[C@H](CCC(=O)O)NC(=O)[C@@H]1CCC(=O)N1)C(=O)O	<1e-06
CCCC[C@H](NC(=O)[C@H](CCCC[C@H](NC(=O)[C@H](C)NC(=O)[C@H](CO)NC(=O)c1ccccn1)C(=O)N[C@@H](CCCC)C(N)=O)NC(=O)[C@H](C)NC(=O)[C@H](CO)NC(=O)c1ccccn1)C(N)=O	<1e-06
NCCC[C@H](NC(=O)[C@H](CCCC[C@H](NC(=O)[C@H](CC(=O)O)NC(=O)[C@H](CCC(=O)O)NC(=O)[C@@H]1CCC(=O)N1)C(=O)N[C@@H](CCCN)C(=O)O)NC(=O)[C@H](CC(=O)O)NC(=O)[C@H](CCC(=O)O)NC(=O)[C@@H]1CCC(=O)N1)C(=O)O	<1e-06
NCCCC[C@H](NC(=O)[C@H](CC[C@H](NC(=O)[C@H](CC(=O)O)NC(=O)[C@H](CCC(=O)O)NC(=O)c1ccccn1)C(=O)N[C@@H](CCCCN)C(N)=O)NC(=O)[C@H](CC(=O)O)NC(=O)[C@H](CCC(=O)O)NC(=O)c1ccccn1)C(N)=O	100
NCCCC[C@H](NC(=O)[C@H](CCCC[C@H](NC(=O)[C@H](CC(=O)O)NC(=O)[C@H](CO)NC(=O)c1ccccn1)C(=O)N[C@@H](CCCCN)C(=O)O)NC(=O)[C@H](CC(=O)O)NC(=O)[C@H](CO)NC(=O)c1ccccn1)C(=O)O	100
NCCCC[C@H](NC(=O)[C@H](CCCC[C@H](NC(=O)[C@H](CC(=O)O)NC(=O)[C@H](CCC(=O)O)NC(=O)C1CCCCC1)C(=O)N[C@@H](CCCCN)C(=O)O)NC(=O)[C@H](CC(=O)O)NC(=O)[C@H](CCC(=O)O)NC(=O)C1CCCCC1)C(=O)O	<1e-06
NCCCC[C@H](NC(=O)[C@H](CCCC[C@H](NC(=O)[C@H](CC(=O)O)NC(=O)[C@H](CCC(=O)O)NC(=O)c1cccs1)C(=O)N[C@@H](CCCCN)C(=O)O)NC(=O)[C@H](CC(=O)O)NC(=O)[C@H](CCC(=O)O)NC(=O)c1cccs1)C(=O)O	<1e-06
NCCCC[C@H](NC(=O)[C@H](CCC(=O)O)NC(=O)[C@@H]1CCC(=O)N1)C(=O)N[C@@H](CCCC[C@H](NC(=O)[C@H](CCCCN)NC(=O)[C@H](CCC(=O)O)NC(=O)[C@@H]1CCC(=O)N1)C(=O)N[C@@H](CC(=O)O)C(=O)O)C(=O)N[C@@H](CC(=O)O)C(=O)O	< 1e-06
NCCCC[C@H](NC(=O)[C@H](CCCC[C@H](NC(=O)[C@@H](CC(=O)O)NC(=O)[C@H](CCC(=O)O)NC(=O)[C@@H]1CCC(=O)N1)C(=O)N[C@@H](CCCCN)C(=O)O)NC(=O)[C@@H](CC(=O)O)NC(=O)[C@H](CCC(=O)O)NC(=O)[C@@H]1CCC(=O)N1)C(=O)O	<1e-06
NCCCC[C@H](NC(=O)[C@H](CCC[C@H](NC(=O)[C@H](CC(=O)O)NC(=O)[C@H](CCC(=O)O)NC(=O)[C@@H]1CCC(=O)N1)C(=O)N[C@@H](CCCCN)C(=O)O)NC(=O)[C@H](CC(=O)O)NC(=O)[C@H](CCC(=O)O)NC(=O)[C@@H]1CCC(=O)N1)C(=O)O	< 1e-06
NCCCC[C@H](NC(=O)[C@H](CCCC[C@H](NC(=O)[C@H](CC(=O)O)NC(=O)[C@H](CCC(=O)O)NC(=O)c1ccc2ccccc2n1)C(=O)N[C@@H](CCCCN)C(=O)O)NC(=O)[C@H](CC(=O)O)NC(=O)[C@H](CCC(=O)O)NC(=O)c1ccc2ccccc2n1)C(=O)O	<1e-06
NCCCC[C@@H](CO)NC(=O)[C@H](CCCC[C@H](NC(=O)[C@H](CC(=O)O)NC(=O)[C@H](CCC(=O)O)NC(=O)[C@@H]1CCC(=O)N1)C(=O)N[C@H](CO)CCCCN)NC(=O)[C@H](CC(=O)O)NC(=O)[C@H](CCC(=O)O)NC(=O)[C@@H]1CCC(=O)N1	<1e-06
NCCCC[C@H](NC(=O)[C@H](CCCC[C@H](NC(=O)[C@H](CC(=O)O)NC(=O)[C@H](CO)NC(=O)[C@@H]1CCC(=O)N1)C(=O)N[C@@H](CCCCN)C(=O)O)NC(=O)[C@H](CC(=O)O)NC(=O)[C@H](CO)NC(=O)[C@@H]1CCC(=O)N1)C(=O)O	10
NCCCC[C@H](NC(=O)[C@H](CC[C@H](NC(=O)[C@H](CC(=O)O)NC(=O)[C@H](CCC(=O)O)NC(=O)[C@@H]1CCC(=O)N1)C(=O)N[C@@H](CCCCN)C(=O)O)NC(=O)[C@H](CC(=O)O)NC(=O)[C@H](CCC(=O)O)NC(=O)[C@@H]1CCC(=O)N1)C(=O)O	1000
N=C(N)NCCC[C@@H](NC(=O)[C@H](CCCC[C@H](NC(=O)[C@H](CC(=O)O)NC(=O)[C@H](CCC(=O)O)NC(=O)[C@@H]1CCC(=O)N1)C(=O)N[C@H](CCCNC(=N)N)C(=O)O)NC(=O)[C@H](CC(=O)O)NC(=O)[C@H](CCC(=O)O)NC(=O)[C@@H]1CCC(=O)N1)C(=O)O	<1e-06
NCCCC[C@H](NC(=O)[C@H](CC[C@H](NC(=O)[C@H](CC(=O)O)NC(=O)[C@H](CO)NC(=O)c1ccccn1)C(=O)N[C@@H](CCCCN)C(=O)O)NC(=O)[C@H](CC(=O)O)NC(=O)[C@H](CO)NC(=O)c1ccccn1)C(=O)O	10000
NCCCC[C@H](NC(=O)[C@H](CSSC[C@H](NC(=O)[C@H](CC(=O)O)NC(=O)[C@H](CCC(=O)O)NC(=O)[C@@H]1CCC(=O)N1)C(=O)N[C@@H](CCCCN)C(=O)O)NC(=O)[C@H](CC(=O)O)NC(=O)[C@H](CCC(=O)O)NC(=O)[C@@H]1CCC(=O)N1)C(=O)O (I: [pGlu]EDCK-OH / II: [pGlu]EDCK-OH; disulfide I:4-II:4)	0.01
NCCCC[C@H](NC(=O)[C@H](CCCC[C@H](NC(=O)[C@H](CC(=O)O)NC(=O)[C@H](CCC(=O)O)NC(=O)[C@@H]1CCC(=O)N1)C(=O)N[C@@H](CCCCN)C(=O)O)NC(=O)[C@H](CC(=O)O)NC(=O)[C@H](CCC(=O)O)NC(=O)[C@@H]1CCC(=O)N1)C(=O)O [GLASPIMOD]	1
